Calls of active or inactive are those of the source. No cut-off for these calls is given here.

For data set [1], the system named is Hepatitis C virus. The data set can be described thus: Antiviral activity against EGFP-fused HCV JFH-1 harboring K78E/E2-G451R/NS3-M260K/NS5A-T462I mutation infected in human Huh7.5.1 cells assessed as reduction in viral RNA level after 2 days in presence of IFNalpha by qRT-PCR analysis. It counts as functional, organism-based. The conditions noted are these: Hepacivirus hominis. Summed up: (§1)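 Huh7.5.1 cells at 1×10^4/well, grown overnight at 37 °C. HCVcc was mixed with serially diluted compound (top 30 or 6 μM), given alone or with the named drug, and added to the cells. Viral RNA was read by qRT-PCR after 2 days. EC50 is the concentration giving 50% RNA reduction.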

The test system of data set [2] is Hepatitis C virus. The data set can be described thus: Antiviral activity against EGFP-fused HCV JFH-1 harboring K78E/E2-G451R/NS3-M260K/NS5A-T462I mutation infected in human Huh7.5.1 cells assessed as combination index after 2 days in presence of telaprevir by qRT-PCR analysis. It counts as functional, Hepacivirus hominis. In outline: (§2)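 In HCVcc-infected Huh7.5.1 cells (1×10^4/well, overnight, 37 °C), compound was given at various concentrations alone or with the named approved antiviral. After 2 days HCV RNA was quantified by qRT-PCR to derive the combination index.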
(In general: Quantitative PCR measures a nucleic acid by following its amplification.)

Data set [3] concerns Huh7.5.1. The data set can be described thus: Antiviral activity against EGFP-fused HCV JFH-1 harboring K78E/E2-G451R/NS3-M260K/NS5A-T462I mutant infected in human Huh7.5.1 cells assessed as inhibition of viral entry at 0.01 uM preincubated for 2 hrs at 4 degC followed by virus/compound mixture wash-out and subsequent compound addition and measured up to 10 hrs at 37 degC. It counts as functional, cell-based. Summed up:
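Time-of-addition: Huh7.5.1 cells were bound with HCVcc at 4 °C for 2 h. Unbound virus was removed, cells were shifted to 37 °C (T = 0), and compound was added at different time points afterwards. Anti-CD81 antibody served as the entry-inhibitor control.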

Data set [4] relates to Hepatitis C virus. Kind of data set: Antiviral activity against HCV JFH-1 harboring K78E/E2-G451R/NS3-M260K/NS5A-T462I mutant infected in human Huh7.5.1 cells after 2 days by renilla luciferase reporter gene assay. It counts as functional, organism-based, Hepacivirus hominis. The note with it: JFH-1, Huh-7.5.1, 48 h. In outline: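 Renilla luciferase reporter HCVcc (hRluc inserted in NS5A, aa 399/400) came from electroporated Huh7.5.1 supernatant. Virus plus serially diluted compound (top 30 or 6 μM) was added to Huh7.5.1 cells (1×10^4/well) and luminescence read. EC50 is 50% luminescence reduction.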
Background: A reporter such as luciferase makes a cellular process visible.

For data set [5], the species on record is Homo sapiens. Kind of data set: Binding affinity to C-terminal 6-His tagged recombinant human DHODH N-terminal domain delta29 mutant expressed in Escherichia coli BL21(DE3) assessed as reduction in pronase-mediated protein degradation incubated for 1 hr followed by pronase addition and measured after 15 mins by SDS-PAGE based Western blot analysis. In outline: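 DARTS used Δ29 human DHODH with a C-terminal His6 tag, expressed in E. coli BL21(DE3) and purified on HisTrap then Superdex200. Protein at 20 μg/ml in TNC buffer (50 mM Tris pH 8.0, 50 mM NaCl, 10 mM CaCl2) was incubated 1 h at RT with compound or DMSO. Pronase followed, 15 min at 37 °C; protease-inhibitor quench; anti-DHODH western blot.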

Data set [6] relates to Hepatitis C virus. Kind of data set: Antiviral activity against EGFP-fused HCV JFH-1 harboring K78E/E2-G451R/NS3-M260K/NS5A-T462I mutation infected in human Huh7.5.1 cells assessed as combination index after 2 days in presence of IFNalpha by qRT-PCR analysis. It counts as functional, Hepacivirus hominis. Summed up:
as §2

Data set [7] is described as follows: Cytotoxicity against human Huh7.5.1 cells assessed as decrease in cell viability after 48 hrs by WST1 assay. Format: cell-based. In outline: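 Cells seeded at 1 × 10^4 per well and cultured overnight at 37 °C, then incubated 48 h with serially diluted compounds. Viability read with WST-1 reagent as absorbance at OD450/OD630.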
Data set [8] is described as follows: Cytotoxicity against African green monkey Vero cells infected with CHIKV assessed as decrease in cell viability after 48 hrs by WST1 assay. It counts as cell-based. The conditions noted are these: chlorocebus sabaeus. In outline: (§3)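 Cells at 1×10^4/well, cultured overnight at 37 °C, were incubated 48 h with serially diluted compound. Viability was read by WST-1 absorbance (OD450/OD630).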

The subject of data set [9] is Hepatitis C virus. Kind of data set: Ratio of EC50 for antiviral activity against HCV infected in human Huh7.5.1 cells assessed as decrease in viral infection in presence of uridine to EC50 for antiviral activity against HCV infected in human Huh7.5.1 cells assessed as decrease in viral infection in absence of uridine. Format: functional, Hepacivirus hominis. In outline:
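HCV antiviral EC50 in Huh7.5.1 cells was measured with 0.5 mM uridine supplemented, and compared with the EC50 obtained without uridine.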

Data set [10] has as its system Hepatitis C virus. The data set can be described thus: Antiviral activity against EGFP-fused HCV JFH-1 harboring K78E/E2-G451R/NS3-M260K/NS5A-T462I mutation infected in human Huh7.5.1 cells assessed as reduction in viral RNA level after 2 days in presence of cyclosporin A by qRT-PCR analysis. Format: functional, organism-based. The note with it: Hepacivirus hominis. In outline: as §1

A short description of data set [11]: Selectivity index, ratio of CC50 for human Huh7.5.1 cells to EC50 for EGFP-fused HCV JFH-1 harboring K78E/E2-G451R/NS3-M260K/NS5A-T462I mutant infected in human Huh7.5.1 cells. Format: toxicity, cell-based. The conditions noted are these: read-out: Ratio CC50/EC50.
Data set [12] concerns Dengue virus. Kind of data set: Antiviral activity against DENV infected in human Huh7.5.1 cells assessed as inhibition of viral replication measured after 3 days by qRT-PCR analysis. It counts as functional, organism-based. The note with it: Huh-7.5.1, 72 h. Summed up: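 Huh7.5.1 cells were infected with DENV II or ZIKV at MOI 0.1 and treated with compound. Viral RNA was quantified by qRT-PCR after 3 days. EC50 is 50% reduction of RNA level.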

The test system of data set [13] is Chikungunya virus. The data set can be described thus: Antiviral activity against CHIKV infected in African green monkey Vero cells assessed as reduction in viral titre measured at 36 hrs post infection. Format: functional, organism-based.
A short description of data set [14]: Cytotoxicity against MDCK cells infected with Gaussia tagged Influenza A virus (A/Puerto Rico/8/34(H1N1)) measured after 48 hrs by WST1 assay. It counts as cell-based, Canis lupus familiaris. The conditions noted are these: dog. In outline: as §3
Background: Tetrazolium assays rely on reduction of a dye to a coloured formazan, in cell work by metabolically active cells.

For data set [15], the system named is Hepatitis C virus. Kind of data set: Antiviral activity against EGFP-fused HCV JFH-1 harboring K78E/E2-G451R/NS3-M260K/NS5A-T462I mutation infected in human Huh7.5.1 cells assessed as combination index after 2 days in presence of cyclosporin A by qRT-PCR analysis. Format: functional, Hepacivirus hominis. Summed up:
as §2

For data set [16], the system named is Hepatitis C virus. Kind of data set: Antiviral activity against EGFP-fused HCV JFH-1 harboring K78E/E2-G451R/NS3-M260K/NS5A-T462I mutation infected in human Huh7.5.1 cells assessed as reduction in viral RNA level after 2 days in presence of boceprevir by qRT-PCR analysis. Format: functional, organism-based. The conditions noted are these: Hepacivirus hominis. Summed up:
as §1

`CCN(CC)c1ccc(Oc2ccc(-c3[nH]c4cccc(F)c4c(=O)c3C)cc2F)cc1`: the Activity result in data set [1], in data set [5], in data set [10] and in data set [16] was “Dose-dependent effect” each time. Further, the CI entry in [2] is “>=10 - 50”; in data set [6], “>=10 - 50”; in data set [15], more than 50. Moreover, in data set [3], the inhibition result was “Active”. Moreover, the EC50 (as a rule, the concentration that produces a half-maximal response) in data set [4] was 4 to 7 nM; in data set [12], 7 nM; in data set [13] it was 260 nM. In addition, the CC50 at 48 h in data set [7], in data set [8] and in data set [14] was more than 2500 nM in each case. For the same compound, the “Ratio EC50” value in data set [9] is 200. The selectivity ratio in data set [11] was more than 416.

These data come from ChEMBL document CHEMBL4334439, “Discovery, Optimization, and Target Identification of Novel Potent Broad-Spectrum Antiviral Inhibitors” (J Med Chem, 2019).
